# Publication PMC7559020 (ACS infectious diseases, 2020)
# Read-outs that look alike come from different tables or passages of the source.
# Assays:
# DENV2 = assay: Viral plaque reduction assay, DENV2 in A549 cells; assay type: cell-based; conditions: read-out: EC50-DN2 (A549)
# ZIKV [1] = assay: Viral titer reduction assay, ZIKV in A549 cells; assay type: cell-based, Zika virus
# Summary of the method: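 ZIKV infection of human A549 lung carcinoma cells with test compound over a dose range. Virus titre reduction measured, run in triplicate. EC50 obtained by nonlinear regression fit of the dose–response curve.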
# A549 cells = assay: WST-8 cell proliferation; conditions: read-out: CC50 (A549); cell viability, A549 cells, 48 h
# viral NS3 protease = viral NS3 protease (Dengue virus type 2, UniProt P29990); assay: Protein thermal shift assay; assay type: binding; conditions: PTSA
# MBP-NS3 Y23A = MBP-NS3 Y23A (Dengue virus type 2, UniProt P29990, Y1498A); assay type: binding, DENV2; conditions: Y23A vs WT
# MBP-NS3 F46A = MBP-NS3 F46A (Dengue virus type 2, UniProt P29990, F1521A); assay type: binding, DENV2; conditions: F46A vs WT
# MBP-NS3 L58A = MBP-NS3 L58A (Dengue virus type 2, UniProt P29990, L1533A); assay: SPR binding to MBP-NS3 mutant L58A; parameters: species or system DENV2; conditions: L58A vs WT
# MBP-NS3 H60A = MBP-NS3 H60A (Dengue virus type 2, UniProt P29990, H1535A); assay type: binding, DENV2; conditions: H60A vs WT
# ZIKV [2] = assay: qRT-PCR of viral RNA from ZIKV-infected A549 cells; assay type: cell-based, Zika virus
# ZIKV [3] = assay: Immunofluorescence assay; assay type: cell-based, Zika virus; conditions: IFA, anti-E 4G2, A549 cells
# Summary of the method: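 ZIKV-infected cells treated with test compound or DMSO. Viral E protein detected with mouse monoclonal pan-flavivirus anti-E 4G2 and a DyLight 488 goat anti-mouse IgG secondary. Nuclei counterstained with Hoechst.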
# ZIKV [4] = assay: ZIKV inhibition in human neural progenitor cells; assay type: cell-based, Zika virus; conditions: human iPSC-derived neural progenitor cells, IFA and qRT-PCR
# ZIKV [5] = assay: ZIKV infection of 3D mini-brain organoids; assay type: cell-based, Zika virus; conditions: 1.5 μM
# 3D organoids = assay: Toxicity on 3D mini-brain organoids; assay type: cell-based, human; conditions: 1.5 μM
# [6] = Repeated oral dosing toxicity in mice; assay type: in vivo, mouse; conditions: repeated oral dosing 40 mg/kg/day for 7 days, N = 6
# ZIKV [7] = assay: Time of addition experiment, ZIKV titer by plaque forming assay; assay type: cell-based, Zika virus; conditions: 0.75 μM added at time points postinfection, titers at 48 h
# ZIKV NS3 = assay: Western blot of ZIKV NS3 and polyprotein precursor in infected A549 cells; assay type: cell-based, Zika virus; conditions: A549, MOI 0.1, 48 h
# Summary of the method: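 Preseeded A549 cells were treated with a dose series of test compound or DMSO and infected with ZIKV at MOI 0.1. At 48 h post-infection, cells were washed, harvested, given protease inhibitor cocktail and lysed in SDS-PAGE loading buffer (95 °C, 10 min). Blots were probed with anti-ZIKV NS3 and anti-GAPDH. PP and NS3 band intensities were normalised to GAPDH, N = 3.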
# MBP-NS3 I25A = conditions: I25A vs WT
# WST-8 cell proliferation = conditions: human
# DENV2 NS2B–NS3 protease = DENV2 NS2B–NS3 protease (Dengue virus type 2, UniProt P29990); assay: NS2B–NS3 protease inhibition assay; assay type: biochemical
# DENV2 replicon = DENV2 replicon assay; assay type: cell-based; conditions: Dengue virus, DENV2, BHK-21, 48 h, read-out: EC50-DN2 (DENV2 replicon cell line)
# ZIKV [8] = assay: ZIKV viremia mouse model; assay type: in vivo, Zika virus; conditions: data not shown
# [9] = virus production, A549 cells, 48 h postinfection
# [10] = read-out: EC50-ZK (A549), virus production, A549 cells
# [11] = Zika virus, A549, read-out: EC50-ZK (A549)
smiles,measurement,setting,value
Nc1ccc(NC(=O)c2cc(Cl)ccc2O)c(Cl)c1 [HJC0129],EC50,DENV2; [9],> 30 µM
same,EC50,ZIKV [1]; [10],> 30 µM
same,CC50,A549 cells,176 µM
CC(=O)Nc1ccc(NC(=O)c2cc(Cl)ccc2O)c(Cl)c1 [HJC0140],EC50,DENV2; [9],> 30 µM
same,EC50,ZIKV [1]; [10],> 30 µM
O=C(Nc1ccc2c(c1)S(=O)(=O)C=C2)c1cc(Cl)ccc1O [HJC0149],EC50,DENV2; [9],0.9 µM
same,EC50,ZIKV [1]; [10],1.1 µM
same,CC50,A549 cells,241 µM
NCCCOc1ccc(Cl)cc1C(=O)Nc1ccc([N+](=O)[O-])cc1Cl [HJC0308],EC50,DENV2; [9],1.4 µM
same,EC50,ZIKV [1]; [10],6.2 µM
same,CC50,A549 cells,17.7 µM
CN1CCN(CCOc2ccc(Cl)cc2C(=O)Nc2ccc([N+](=O)[O-])cc2Cl)CC1 [HJC0365],EC50,DENV2; [9],6.4 µM
same,EC50,ZIKV [1]; [10],6 µM
same,CC50,A549 cells,177 µM
CN1CCC(Oc2ccc(Cl)cc2C(=O)Nc2ccc([N+](=O)[O-])cc2Cl)CC1 [HJC0381],EC50,DENV2; [9],1.2 µM
same,EC50,ZIKV [1]; [10],3.9 µM
same,CC50,A549 cells,91.1 µM
NCCCCOc1ccc(Cl)cc1C(=O)Nc1ccc([N+](=O)[O-])cc1Cl [HJC0431],EC50,DENV2; [9],2.2 µM
same,EC50,ZIKV [1]; [10],0.36 µM
same,CC50,A549 cells,28.4 µM
"O=C(Nc1ccc([N+](=O)[O-])cc1Cl)c1cccc([N+](=O)[O-])c1O [JMX0207, N-(2-Chloro-4-nitrophenyl)-2-hydroxy-3-nitrobenzamide]",EC50,"DENV2; Dengue virus, DENV2, A549, 48 h",0.31 µM
same,EC50,ZIKV [1]; [11],0.3 µM
same,increase in Tm of the viral protein,viral NS3 protease,0.75 °C
same,effect of mutation on binding affinity,MBP-NS3 Y23A,do not have any effect
same,effect of mutation on binding affinity,MBP-NS3 F46A,do not have any effect
same,effect of mutation on binding,MBP-NS3 L58A,abolished the binding
same,reduction of binding affinity by mutation,MBP-NS3 H60A,2- to 3 fold
same,ZIKV RNA copy number,ZIKV [2],significantly reduced the ZIKV RNA copy number in a dose-dependent manner
same,ZIKV antigen production,ZIKV [3],greatly reduced ZIKV antigen production
same,ZIKV protein expression and RNA synthesis in HNPCs,ZIKV [4],effectively inhibited
same,ZIKV production from 3D organoids,"ZIKV [5]; PFU assay, 5 dpi",significantly inhibited
same,protection of organoid slices from ZIKV infection (immunostaining),"ZIKV [5]; ZIKV PRVABC59, anti-E 4G2",nearly completely protected the organoids from ZIKV infection
same,ZIKV infection in the 3D organoid,"ZIKV [5]; ZIKV-Venus, MOI 1, fluorescence imaging 7 dpi, vs DMSO",completely abolished ZIKV infection
same,toxic effect on 3D organoids,3D organoids,did not have any toxic effect
same,signs of toxicity,[6],did not display any sign of toxicity
same,reduction of ZIKV titer by time of addition,ZIKV [7],equally effective in reducing ZIKV titer even at 24 h postinfection
same,"high MW protein (unprocessed viral polyprotein precursor, PP)",ZIKV NS3,dose-dependent increase
same,viral NS3 protein production,ZIKV NS3,dose-dependent reduction
same,reduction of binding affinity by mutation,MBP-NS3 I25A,2- to 3 fold
same,CC50 at 48 h,WST-8 cell proliferation,31.9 µM
"O=C(Nc1ccc([N+](=O)[O-])cc1Cl)c1cc(Cl)ccc1O [Niclosamide, reference compound]",IC50,DENV2 NS2B–NS3 protease,21.6 µM
same,EC50,ZIKV [1]; [11],0.48 µM
same,EC50,DENV2 replicon,2 µM
same,in vivo antiviral efficacy toward ZIKV,ZIKV [8],did not show appreciable in vivo antiviral efficacy
